This is an account of results in PMC3594358 (Nature structural & molecular biology, 2013).

Assay [1] relates to 53BP1-Tudor. Nature of the assay: NMR titration of 53BP1-Tudor with H4 peptide. It counts as binding. In a few lines: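 0.3 mM 15N-labelled 53BP1-Tudor titrated with unlabelled H4 peptide (synthetic H4K20me2, aa 14-27) from a 15 mM stock and followed by 1H-15N HSQC. In the reverse titration, 0.5 mM 13C/15N-labelled recombinant H4KC20me2 (aa 14-27, dimethyl-lysine analogue) received unlabelled Tudor from a 5 mM stock and was followed by 1H-13C HSQC.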

In assay [2] the test system is 53BP1 −/− mouse embryonic fibroblasts. Kind of assay: Metaphase spreads, radial chromosomes, 53BP1 −/− MEFs. To be noted: TIP60 siRNA + Olaparib; 53BP1 −/− vs 53BP1 +/+ MEFs. It is filed as cell-based. The method, boiled down:
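53BP1+/+ and 53BP1−/− MEFs were transfected with control or mouse TIP60 siRNA using RNAiMax, analysed 48–72 h later, and treated with Olaparib. Cells were arrested with 0.5 μM nocodazole for 3–4 h, swollen in 75 mM KCl, fixed on ice in 3:1 methanol/acetic acid, dropped onto slides at 55°C and Giemsa-stained. Metaphases were scored for radial chromosomes, with significance by Fisher's exact test.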

Assay [3] has as its system BRCA1 mutant cells. To be noted: ref [39],[40], cited from earlier work.
Assay [4] relates to U2OS cells. Nature of the assay: Survival following Olaparib. It counts as cell-based. To be noted: percentage survival.
Assay [5] deals with Rad51. Kind of assay: Rad51 accumulation at LacI-FokI DSBs. It is filed as cell-based. To be noted: U2OS-DSB-reporter cells; TSA 0.5 μM vs DMSO; 200 cells per group, at least 2 independent experiments. The method, boiled down:
(§1)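 U2OS cells carrying the LacI-FokI DSB reporter were grown in DMEM with 10% calf serum and siRNA-transfected, then analysed 48–72 h later. DSBs were induced with mCherry-LacI-FokI, with DMSO or 0.5 μM TSA. Coverslips were fixed, permeabilised and immunostained for RPA or Rad51, then mounted with DAPI. The mCherry signal marked the damaged area, where focus presence or intensity was scored after background subtraction per cell.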

The test system of assay [6] is RPA. Kind of assay: RPA accumulation at LacI-FokI DSBs. It is filed as cell-based. To be noted: U2OS-DSB-reporter cells; TSA 0.5 μM vs DMSO; 200 cells per group, at least 2 independent experiments. In a few lines:
as §1

The subject of assay [7] is H4K20me2 in U2OS cells. Nature of the assay: Immunoblot of total H4K20me2. It is filed as cell-based. To be noted: acid-eluted histones from U2OS cells, 0.5 μM TSA, 5 hours. On the technique in general: Immunoblotting shows a protein as a band on a membrane.
In assay [8] the test system is BRCA1. Nature of the assay: ChIP-qPCR BRCA1 at U2OS-DSB-reporter locus. It counts as cell-based. To be noted: 0.5 μM TSA for 5 hours vs DMSO; DSBs induced by mCherry-LacI-FokI. The method, boiled down: (§2)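 U2OS-DSB-reporter cells were given 0.5 μM TSA or DMSO, for 5 h where stated, and DSBs were induced by mCherry-LacI-FokI. Cells were formaldehyde-crosslinked, and chromatin was sonicated to 200–500 bp and immunoprecipitated overnight at 4°C with antibody to 53BP1, BRCA1 or H4ac. After washing and de-crosslinking, SYBR Green qPCR was run at reporter primer sets, quantified against diluted-input standard curves, with S.E.M. and Student t test.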

In assay [9] the test system is H4ac. Nature of the assay: ChIP-qPCR H4ac at U2OS-DSB-reporter locus. It is filed as cell-based. To be noted: 0.5 μM TSA vs DMSO; DSBs induced by mCherry-LacI-FokI. In a few lines:
as §2

In assay [10] the test system is 53BP1. Kind of assay: ChIP-qPCR 53BP1 at U2OS-DSB-reporter locus. It counts as cell-based. To be noted: 0.5 μM TSA, 5 hours before DSB induction by mCherry-LacI-FokI; locus p4. The method, boiled down: as §2
For orientation: Real-time PCR tracks product formation cycle by cycle.

The subject of assay [11] is BRCA1 and 53BP1 at subtelomeric chromatin in 293T cells. Kind of assay: ChIP BRCA1 and 53BP1 at subtelomeric regions, TRF1-FokI. It counts as cell-based. To be noted: 293T cells expressing TRF1-FokI, TSA treatment. The method, boiled down:
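293T cells were transfected with a TRF1-FokI plasmid; controls lacked TRF1-FokI. 16 h later cells were cross-linked in 1% formaldehyde for 10 min and quenched with 0.125 M glycine. Chromatin was sonicated to 200–500 bp and immunoprecipitated overnight at 4°C with BRCA1 or 53BP1 antibodies on protein A agarose. After salt/LiCl/TE washes, chromatin was de-crosslinked overnight at 65°C, then subtelomeric SYBR Green qPCR against input standard curves.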

For assay [12], the system named is 53BP1 IRIF in U2OS cells. Kind of assay: 53BP1 IRIF. It is filed as cell-based. To be noted: HDACi 5 hours prior to 10 Gy IR (TSA 0.5 µM), fixed 5 hours later. In a few lines:
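U2OS cells on coverslips were fixed and permeabilized, then incubated with primary antibody against 53BP1, washed in PBST, and incubated with secondary antibody. Coverslips were mounted in DAPI-containing medium. Images were captured on the same day at equal exposure in 8-bit grayscale and analysed on unmodified images.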

For the compound “H4K20me2: H4K20me2 peptide (aa 14-27) chemically synthesized”, the “shifts of Trp1495 side chain resonances” value in [1] (^1H-^13C HSQC, 298 K, pH 7.0) is “large downfield shifts”. In assay [1] (^1H-^15N HSQC, 0.3 mM ^15N-labeled 53BP1-Tudor, 298 K, 25 mM sodium phosphate, pH 7.0), the “downfield shift of Trp1495 indole HN proton” value was found to be 0.8 p.p.m. In [1] (^1H-^15N HSQC, 298 K, 25 mM sodium phosphate, pH 7.0), the “changes in chemical shift of 53BP1-Tudor binding cage residues (Trp1495, Tyr1502, Phe1519, Asp1521, Tyr1523)” value is listed as “pronounced changes in chemical shift”.
Regarding “non-methylated H4K20 peptide: corresponding non-methylated peptide, control”, in assay [1] (^1H-^15N HSQC, 53BP1-Tudor titrated with non-methylated peptide, vs H4K20me2), the “Trp1495 indole HN shift, in words” value is on record as “markedly reduced”.
With `O=C(c1cc(Cc2n[nH]c(=O)c3ccccc23)ccc1F)N1CCN(C(=O)C2CC2)CC1` [Olaparib], the “impact of TIP60 knockdown on radial chromosome formation by 53BP1 nullizygosity” value in assay [2] was “strongly mitigated”. The “sensitivity to Olaparib, BRCA1 mutation with 53BP1 nullizygosity” value in assay [3] (BRCA1 mutation and 53BP1 nullizygosity) is “reversed”. Further, the “sensitivity to Olaparib, BRCA1 mutation” value in assay [3] (BRCA1 mutation) is “hypersensitivity”. The “sensitivity to Olaparib, TIP60 deficiency with accompanying 53BP1 knockdown” value in assay [4] (TIP60 and 53BP1 siRNA) is on record as “reversed”. Moreover, the “sensitivity to Olaparib, TIP60 deficiency” value in assay [4] (TIP60 siRNA) is recorded as “hypersensitivity”.
In the case of `CC(/C=C/C(=O)NO)=C\[C@@H](C)C(=O)c1ccc(N(C)C)cc1` [TSA, trichostatin A], the “Rad51 accumulation at the LacI-FokI reporter after RVB1 or TIP60 knockdown” value in [5] is given as “restored”. Besides, the “RPA accumulation at the LacI-FokI reporter after RVB1 or TIP60 knockdown” value in [6] is “restored”. Also, in [7], the “total H4K20me2” value is “did not affect”. In addition, the “increase in BRCA1 occupancy” value in [8] is ~4 fold. For the same compound, in assay [9], the “H4 acetylation (H4ac)” value was “elevated”. For the same compound, in [10], the 53BP1 association entry is given as “diminished”. The “response of BRCA1 and 53BP1 at subtelomeric chromatin” value in assay [11] is reported as “divergent response”. Also, in assay [12], the “53BP1 IRIF” value was “strongly reduced”.
